ChEMBL document CHEMBL2169804, “Novel histone deacetylase 8 ligands without a zinc chelating group: exploring an 'upside-down' binding pose” (Bioorg Med Chem Lett, 2012)
pIC50, pKi: −log10 of the molar value. Each block holds one compound with its values, some of them ahead of it. Activity calls are given as the source filed them. No cut-off for these calls is given here.

Legend:
Histone deacetylase 3 [1] = target: T1, Histone deacetylase 3 (Homo sapiens, UniProt O15379); assay: Inhibition of human recombinant HDAC3 using Boc-Lys(Ac)-AMC as substrate preincubated for 5 mins followed by substrate addition measured after 30 mins by microplate reader analysis
[2] = target: T2, Histone deacetylase 8 (Homo sapiens) (UniProt Q9BY41); assay: (§1) Binding affinity to human recombinant HDAC8 expressed in Escherichia coli assessed as enzyme biotinylation level at 5 uM preincubated for 3 hrs followed by denaturation measured after 60 mins by Western blot-based photoaffinity labelling method in presence of 250 uM PCI34051
T2 sequence (whole entry): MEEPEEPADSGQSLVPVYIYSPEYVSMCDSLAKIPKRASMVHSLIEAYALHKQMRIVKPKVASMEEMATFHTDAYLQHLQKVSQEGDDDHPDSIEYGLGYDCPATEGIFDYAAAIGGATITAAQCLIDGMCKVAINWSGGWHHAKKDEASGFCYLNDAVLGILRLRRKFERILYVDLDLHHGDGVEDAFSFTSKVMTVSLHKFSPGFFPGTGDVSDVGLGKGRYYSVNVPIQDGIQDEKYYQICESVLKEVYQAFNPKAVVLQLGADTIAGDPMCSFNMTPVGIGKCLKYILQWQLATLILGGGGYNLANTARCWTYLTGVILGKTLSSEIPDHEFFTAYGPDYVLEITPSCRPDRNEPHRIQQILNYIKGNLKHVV
Summary of the method: (§2)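 Probe, or probe plus competitor, preincubated 3 h at room temperature, then irradiated at 254 nm for 3 × 1 min with 1 min rests. For denaturing runs, SDS was added to 2% w/v final and held 30 min at 37 °C.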

[3] = target: T2, Histone deacetylase 8 (Homo sapiens); assay: Binding affinity to human recombinant HDAC8 expressed in Escherichia coli assessed as increase in enzyme biotinylation level preincubated for 3 hrs followed by denaturation measured after 60 mins by Western blot-based photoaffinity labelling method; summary of the method: as §2
[4] = target: T2, Histone deacetylase 8 (Homo sapiens); assay: Binding affinity to human recombinant HDAC8 expressed in Escherichia coli assessed as increase in enzyme biotinylation level at 5 uM preincubated for 3 hrs followed by denaturation measured after 60 mins by Western blot-based photoaffinity labelling method in presence of 5 uM SAHA; summary of the method: as §2
[5] = target: T2, Histone deacetylase 8 (Homo sapiens); assay: Binding affinity to human recombinant HDAC8 expressed in Escherichia coli assessed as increase in enzyme biotinylation level at […] preincubated for 3 hrs followed by denaturation measured after 60 mins by Western blot-based photoaffinity labelling method
[6] = target: T2, Histone deacetylase 8 (Homo sapiens); assay: Binding affinity to human recombinant HDAC8 expressed in Escherichia coli assessed as increase in enzyme biotinylation level at […] under non denaturating condition after 3 hrs by Western blot-based photoaffinity labelling method
[7] = target: T2, Histone deacetylase 8 (Homo sapiens); assay: Binding affinity to human recombinant HDAC8 expressed in Escherichia coli assessed as enzyme biotinylation level at 5 uM preincubated for 3 hrs followed by denaturation measured after 60 mins by Western blot-based photoaffinity labelling method in presence of 250 uM SAHA; summary of the method: as §2
[8] = target: T2, Histone deacetylase 8 (Homo sapiens); assay: Binding affinity to human recombinant HDAC8 expressed in Escherichia coli assessed as enzyme biotinylation level at 5 uM preincubated for 3 hrs followed by denaturation measured after 60 mins by Western blot-based photoaffinity labelling method in presence of 250 uM TSA; summary of the method: as §2
[9] = target: T2, Histone deacetylase 8 (Homo sapiens); assay: as §1, with “7-[4-(3,5-Dimethyl-benzyloxy)phenylcarbamoyl]heptanoic acid methyl ester” for “PCI34051”; summary of the method: as §2
Histone deacetylase 8 = target: T3, Histone deacetylase 8 (Homo sapiens, UniProt Q9BY41); assay: Inhibition of human recombinant HDAC8 using fluor de Lys as substrate preincubated for 5 mins followed by substrate addition measured after 25 mins by microplate reader analysis; conditions: for pIC50: read-out: IC50
T3 sequence (Q9BY41 whole entry): T2 sequence (whole entry)

Histone deacetylase 1 [10] = target: T4, Histone deacetylase 1 (Homo sapiens, UniProt Q13547); assay: Inhibition of human recombinant HDAC1 using Boc-Lys(Ac)-AMC as substrate preincubated for 5 mins followed by substrate addition measured after 30 mins by microplate reader analysis
Histone deacetylase 2 [11] = target: T5, Histone deacetylase 2 (Homo sapiens, UniProt Q92769); assay: Inhibition of human recombinant HDAC2 using Boc-Lys(Ac)-AMC as substrate preincubated for 5 mins followed by substrate addition measured after 30 mins by microplate reader analysis
Histone deacetylase 1 [12] = target: T4, Histone deacetylase 1; assay: Inhibition of nuclear HDAC1 in human SH-SY5Y cells assessed as increase in histone H4 acetylation after 24 hrs by Western blot analysis; format: cell-based
Summary of the method: (§3)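 SH-SY5Y cells were grown to 80% confluence in 1:1 DMEM:OPTI-MEM with 10% FBS. They were treated with vehicle or compound for 24 h at 37 °C, 5% CO2, then lysed in RIPA buffer with protease and phosphatase inhibitors. Lysate containing 20 µg protein was run by SDS-PAGE and blotted with anti-acetyl α-tubulin or anti-acetyl histone H4 (1:1000) overnight at 4 °C, with anti-GAPDH as reference. Detection was by chemiluminescence on a CCD camera.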

Histone deacetylase 2 [13] = target: T5, Histone deacetylase 2; assay: Inhibition of nuclear HDAC2 in human SH-SY5Y cells assessed as increase in histone H4 acetylation after 24 hrs by Western blot analysis; format: cell-based; summary of the method: as §3
Histone deacetylase 3 [14] = target: T1, Histone deacetylase 3; assay: Inhibition of nuclear HDAC3 in human SH-SY5Y cells assessed as increase in histone H4 acetylation after 24 hrs by Western blot analysis; format: cell-based; summary of the method: as §3
[15] = target: T2, Histone deacetylase 8 (Homo sapiens); assay: Inhibition of nuclear HDAC8 in human SH-SY5Y cells assessed as increase in histone H4 acetylation after 24 hrs by Western blot analysis; format: cell-based; summary of the method: as §3
[16] = target: T6, Protein deacetylase HDAC6 (Homo sapiens) (UniProt Q9UBN7); assay: Inhibition of cytoplasmic HDAC6 in human SH-SY5Y cells assessed as alpha-tubulin acetylation at 31.25 to 125 uM after 24 hrs by Western blot analysis; format: cell-based; summary of the method: as §3
T6 sequence (whole entry): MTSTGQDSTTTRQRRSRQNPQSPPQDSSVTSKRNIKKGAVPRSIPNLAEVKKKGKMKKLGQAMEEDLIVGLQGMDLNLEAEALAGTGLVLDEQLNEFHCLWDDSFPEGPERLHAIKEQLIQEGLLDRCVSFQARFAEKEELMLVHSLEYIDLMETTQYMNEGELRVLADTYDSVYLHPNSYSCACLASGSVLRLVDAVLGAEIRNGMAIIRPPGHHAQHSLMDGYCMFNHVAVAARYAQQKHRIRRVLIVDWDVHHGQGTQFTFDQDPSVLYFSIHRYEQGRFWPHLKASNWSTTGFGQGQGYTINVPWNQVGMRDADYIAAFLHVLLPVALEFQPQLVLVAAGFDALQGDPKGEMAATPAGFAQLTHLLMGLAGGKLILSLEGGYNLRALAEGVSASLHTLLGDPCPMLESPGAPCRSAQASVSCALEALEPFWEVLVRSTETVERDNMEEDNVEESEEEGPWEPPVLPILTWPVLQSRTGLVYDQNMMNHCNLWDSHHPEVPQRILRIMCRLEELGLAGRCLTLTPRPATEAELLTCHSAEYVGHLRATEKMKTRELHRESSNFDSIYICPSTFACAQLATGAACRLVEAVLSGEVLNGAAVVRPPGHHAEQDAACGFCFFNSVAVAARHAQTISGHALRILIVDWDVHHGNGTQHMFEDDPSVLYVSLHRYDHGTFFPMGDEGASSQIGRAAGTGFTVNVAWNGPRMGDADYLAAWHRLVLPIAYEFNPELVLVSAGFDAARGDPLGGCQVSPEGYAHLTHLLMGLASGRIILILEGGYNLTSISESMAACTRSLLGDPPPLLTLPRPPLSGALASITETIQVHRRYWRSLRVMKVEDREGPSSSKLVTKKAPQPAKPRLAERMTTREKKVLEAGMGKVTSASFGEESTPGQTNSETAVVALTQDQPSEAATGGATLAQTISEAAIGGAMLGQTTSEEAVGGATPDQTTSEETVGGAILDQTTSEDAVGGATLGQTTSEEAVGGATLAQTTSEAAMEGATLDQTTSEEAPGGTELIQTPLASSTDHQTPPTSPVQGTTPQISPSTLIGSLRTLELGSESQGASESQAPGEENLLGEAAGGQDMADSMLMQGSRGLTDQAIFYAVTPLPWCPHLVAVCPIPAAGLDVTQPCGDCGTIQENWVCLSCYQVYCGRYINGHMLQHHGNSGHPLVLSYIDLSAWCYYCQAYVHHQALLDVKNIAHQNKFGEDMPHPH

Histone deacetylase 3 [17] = target: T1, Histone deacetylase 3; assay: Inhibition of human recombinant HDAC3 using Boc-Lys(Ac)-AMC as substrate at 66 uM preincubated for 5 mins followed by substrate addition measured after 30 mins by microplate reader analysis
[18] = target: T2, Histone deacetylase 8 (Homo sapiens); assay: (§4) Binding affinity to human recombinant HDAC8 expressed in Escherichia coli assessed as enzyme biotinylation level at 1.5 uM under non denaturating condition after 3 hrs by Western blot-based photoaffinity labelling method in presence of 37.5 and 75 uM SAHA; summary of the method: as §2
[19] = target: T2, Histone deacetylase 8 (Homo sapiens); assay: Binding affinity to human recombinant HDAC8 expressed in Escherichia coli assessed as enzyme biotinylation level at 1.5 uM under non denaturating condition after 3 hrs by Western blot-based photoaffinity labelling method in presence of 37.5 and 75 uM TSA; summary of the method: as §2
[20] = target: T2, Histone deacetylase 8 (Homo sapiens); assay: Binding affinity to human recombinant HDAC8 expressed in Escherichia coli assessed as enzyme biotinylation level at 1.5 uM under non denaturating condition after 3 hrs by Western blot-based photoaffinity labelling method in presence of 37.5 and 75 uM PCI34051; summary of the method: as §2
[21] = target: T2, Histone deacetylase 8 (Homo sapiens); assay: as §4, with “7-[4-(3,5-Dimethyl-benzyloxy)phenylcarbamoyl]heptanoic acid methyl ester” for “37.5 and 75 uM SAHA”; summary of the method: as §2
[22] = target: T2, Histone deacetylase 8 (Homo sapiens); assay: Inhibition of human recombinant HDAC8 using fluor de Lys as substrate assessed as residual activity at 66 uM preincubated for 5 mins followed by substrate addition measured after 25 mins by microplate reader analysis
[23] = target: T6, Protein deacetylase HDAC6 (Homo sapiens); assay: Inhibition of cytoplasmic HDAC6 in human SH-SY5Y cells assessed as alpha-tubulin acetylation at 1 uM after 24 hrs by Western blot analysis; format: cell-based; summary of the method: as §3
[24] = target: T2, Histone deacetylase 8 (Homo sapiens); assay: Binding affinity to human recombinant HDAC8 expressed in Escherichia coli assessed as enzyme biotinylation level at […] preincubated for 3 hrs followed by denaturation measured after 60 mins by Western blot-based photoaffinity labelling method in presence of 0.25 and […] SAHA

T1 sequence (O15379 whole entry): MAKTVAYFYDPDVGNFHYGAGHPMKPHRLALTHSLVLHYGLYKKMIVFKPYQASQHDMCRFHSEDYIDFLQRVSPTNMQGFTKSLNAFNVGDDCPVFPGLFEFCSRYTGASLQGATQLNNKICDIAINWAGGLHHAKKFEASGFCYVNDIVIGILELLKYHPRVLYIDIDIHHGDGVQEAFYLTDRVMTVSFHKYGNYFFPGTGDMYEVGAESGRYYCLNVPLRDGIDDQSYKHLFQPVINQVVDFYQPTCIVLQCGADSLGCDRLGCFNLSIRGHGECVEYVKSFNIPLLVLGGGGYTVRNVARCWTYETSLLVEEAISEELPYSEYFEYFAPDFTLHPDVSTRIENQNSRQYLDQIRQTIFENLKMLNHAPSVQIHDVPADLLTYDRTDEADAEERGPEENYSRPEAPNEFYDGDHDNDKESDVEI
T5 sequence (Q92769 whole entry): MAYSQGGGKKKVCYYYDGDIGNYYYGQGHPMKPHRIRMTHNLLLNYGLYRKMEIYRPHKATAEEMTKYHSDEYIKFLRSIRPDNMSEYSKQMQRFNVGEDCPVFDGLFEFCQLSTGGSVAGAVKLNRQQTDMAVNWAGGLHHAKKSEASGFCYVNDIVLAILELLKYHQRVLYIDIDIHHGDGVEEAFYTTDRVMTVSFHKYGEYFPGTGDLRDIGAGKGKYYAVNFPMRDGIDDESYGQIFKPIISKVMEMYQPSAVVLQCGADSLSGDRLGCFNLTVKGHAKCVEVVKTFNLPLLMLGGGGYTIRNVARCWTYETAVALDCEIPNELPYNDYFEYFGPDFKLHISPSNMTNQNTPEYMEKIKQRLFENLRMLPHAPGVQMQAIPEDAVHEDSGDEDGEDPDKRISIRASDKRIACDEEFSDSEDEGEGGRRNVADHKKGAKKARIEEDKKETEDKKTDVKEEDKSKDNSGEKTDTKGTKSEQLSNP
T4 sequence (Q13547 whole entry): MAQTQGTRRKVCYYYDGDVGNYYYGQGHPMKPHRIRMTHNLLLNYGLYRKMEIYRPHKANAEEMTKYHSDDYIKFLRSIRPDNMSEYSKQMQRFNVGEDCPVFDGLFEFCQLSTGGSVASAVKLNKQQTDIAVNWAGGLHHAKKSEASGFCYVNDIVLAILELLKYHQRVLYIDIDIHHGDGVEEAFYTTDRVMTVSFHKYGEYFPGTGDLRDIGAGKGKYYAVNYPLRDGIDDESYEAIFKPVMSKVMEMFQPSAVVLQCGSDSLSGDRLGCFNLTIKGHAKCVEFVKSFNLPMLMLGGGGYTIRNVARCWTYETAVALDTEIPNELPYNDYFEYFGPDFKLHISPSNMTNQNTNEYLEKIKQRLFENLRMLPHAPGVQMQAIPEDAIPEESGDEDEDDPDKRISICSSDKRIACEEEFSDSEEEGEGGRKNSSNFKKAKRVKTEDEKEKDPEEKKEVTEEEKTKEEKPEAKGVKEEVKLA

pKi (Histone deacetylase 3 [1]): 7.64
SMILES: [N-]=[N+]=NCc1cc(N=[N+]=[N-])cc(C(=O)Nc2ccc(-c3cc(C(=O)NCCCCCCC(=O)NO)no3)cc2)c1

Activity [2]: inactive
Activity [3]: Dose-dependent effect
Activity [4]: Active
Activity [5]: Active
Activity [6]: Active
Activity [7]: inactive
Activity [8]: inactive
Activity [9]: inactive
pIC50 (Histone deacetylase 8): 4.43
SMILES: COC(=O)CCCCCCC(=O)Nc1ccc(OCc2cc(CN=[N+]=[N-])cc(N=[N+]=[N-])c2)cc1

pIC50 (Histone deacetylase 8): 4.27
SMILES: Cc1cc(C)cc(COc2ccc(NC(=O)CCCCCCC(=O)OC(C)(C)C)cc2)c1

pIC50 (Histone deacetylase 1 [10]): 4.07
pIC50 (Histone deacetylase 2 [11]): 4.10
inhibition (Histone deacetylase 1 [12]): Dose-dependent effect
inhibition (Histone deacetylase 2 [13]): Dose-dependent effect
inhibition (Histone deacetylase 3 [14]): Dose-dependent effect
inhibition [15]: Dose-dependent effect
inhibition [16]: inactive
inhibition (Histone deacetylase 3 [17]): inactive
Activity [9]: inactive
Activity [18]: inactive
Activity [19]: inactive
Activity [20]: inactive
Activity [21]: inactive
pIC50 (Histone deacetylase 8): 4.55
SMILES: COc1cc(COc2ccc(NC(=O)CCCCCCC(=O)OCc3ccc(CN=[N+]=[N-])cc3)cc2)cc(N=[N+]=[N-])c1

pKi (Histone deacetylase 3 [1]): 7.19
SMILES: [N-]=[N+]=NCc1cc(Cn2cc(NC(=O)CCCCCCC(=O)NO)cn2)cc(N=[N+]=[N-])c1

pIC50 (Histone deacetylase 8): 4.32
SMILES: COC(=O)CCCCCCC(=O)Nc1ccc(OCc2cc(C)cc(C)c2)cc1

IC50 (Histone deacetylase 8): Not Active
SMILES: CCCCCCCC(=O)Nc1ccc(OCc2cc(C)cc(C)c2)cc1

Activity [22]: > 50%
IC50 (Histone deacetylase 8): Not Active
SMILES: COC(=O)CCCCCCC(=O)Nc1ccc(OCc2ccccc2)cc1

pIC50 (Histone deacetylase 8): 4.33
SMILES: COC(=O)CCCCCCNC(=O)c1cc(-c2ccc(NC(=O)c3cc(CN=[N+]=[N-])cc(N=[N+]=[N-])c3)cc2)on1

inhibition [23]: Active
SMILES: O=C(NO)c1ccc(Cn2c3ccccc3c3ccccc32)cc1

pIC50 (Histone deacetylase 8): 4.44
SMILES: COC(=O)CCCCCCC(=O)Nc1cnn(Cc2cc(CN=[N+]=[N-])cc(N=[N+]=[N-])c2)c1

pIC50 (Histone deacetylase 1 [10]): 3.95
pIC50 (Histone deacetylase 2 [11]): 4.14
inhibition (Histone deacetylase 3 [17]): inactive
Activity [3]: Dose-dependent effect
pIC50 (Histone deacetylase 8): 4.17
SMILES: COc1cc(COc2ccc(NC(=O)CCCCCCC(=O)OCCN=[N+]=[N-])cc2)cc(N=[N+]=[N-])c1

pIC50 (Histone deacetylase 8): 4.37
SMILES: CC(C)(C)OC(=O)CCCCCCC(=O)Nc1ccc(OCc2cc(CN=[N+]=[N-])cc(N=[N+]=[N-])c2)cc1

pKi (Histone deacetylase 3 [1]): 6.13
Activity [3]: Dose-dependent effect
Activity [24]: inactive
SMILES: [N-]=[N+]=NCc1cc(COc2ccc(NC(=O)CCCCCCC(=O)NO)cc2)cc(N=[N+]=[N-])c1
